In ChEMBL document CHEMBL4041520, “Novel pyrimidine-2,4-dione-1,2,3-triazole and furo[2,3-d]pyrimidine-2-one-1,2,3-triazole hybrids as potential anti-cancer agents: Synthesis, computational and X-ray analysis and biological evaluation” (Eur J Med Chem, 2017) one finds IC50 data, which are given here for 31 molecules.

One assay has as its system HepG2. The assay is described as follows: Antiproliferative activity against human HepG2 cells after 72 hrs by MTT assay. It counts as functional, cell-based. To be noted: HepG2, 72 h. The gist of the method:
(§1)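 Monolayers grown in DMEM with 10% FBS and 2 mM L-glutamine at 37 °C, 5% CO2. Cells seeded at 5000 per well on day 0. Compounds added in five 10-fold dilutions (0.01–100 µM), DMSO ≤0.1%, for 72 h. MTT absorbance converted to percentage growth versus untreated wells. IC50 by linear regression of the dose-response curve; highest concentration reported when not reached. Quadruplicate points, three experiments.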
A general note: Formazan colour is commonly taken as a measure of viable cells.

The next assay deals with CFPAC-1. As to the kind of experiment: Antiproliferative activity against human CFPAC-1 cells after 72 hrs by MTT assay. Format: functional, cell-based. As to conditions: CFPAC-1, 72 h. The gist of the method: as §1
In another assay the test system is WI-38. The assay is described as follows: Antiproliferative activity against human WI38 cells after 72 hrs by MTT assay. It counts as cell-based. As to conditions: WI-38, 72 h. In outline:
as §1

In a further assay the test system is A549. The assay is described as follows: Antiproliferative activity against human A549 cells after 72 hrs by MTT assay. To be noted: A549, 72 h. Format: functional, cell-based. The gist of the method:
as §1

Another assay has as its system SW-620. As to the kind of experiment: Antiproliferative activity against human SW620 cells after 72 hrs by MTT assay. To be noted: SW-620, 72 h. Format: functional, cell-based. The gist of the method:
as §1

In the next assay the test system is HeLa. The assay is described as follows: Antiproliferative activity against human HeLa cells after 72 hrs by MTT assay. It counts as functional, cell-based. The gist of the method: as §1

Where only a bound is given, the exact number is not on record here.

For orientation: IC50 means the concentration at which inhibition is half-maximal. Lower therefore signals greater potency. Regarding `C#CCn1c(=O)c(I)cn(Cc2cn(-c3ccc(F)cc3)nn2)c1=O`, the IC50 with HepG2 is 5.11 µM; in the assay with CFPAC-1 it was 4.21 µM; in the assay on WI-38, below 0.01 µM; in the assay on A549, 3.06 µM; in the assay on SW-620 it was 6.63 µM; with HeLa, 4.5 µM.

With `O=c1nc2oc(CCCCl)c(C#CCCCCl)c2cn1Cc1cn(-c2ccc(Cl)cc2)nn1`, the IC50 was 72.5 µM in the assay with HepG2; above 100 µM in the assay with CFPAC-1; above 100 µM with WI-38; above 100 µM in the assay with A549; above 100 µM with SW-620; above 100 µM with HeLa.

In the case of `O=c1c(I)cn(Cc2cn(Cc3ccccc3)nn2)c(=O)n1Cc1cn(Cc2ccccc2)nn1`, the IC50 is 5.77 µM in the assay on HepG2; above 100 µM in the assay on CFPAC-1; below 0.01 µM in the assay on WI-38; 41.3 µM with A549; above 100 µM in the assay with SW-620; 15.1 µM with HeLa.

Turning to `CCCCCCc1cc2cn(Cc3cn(Cc4ccccc4)nn3)c(=O)nc2o1`, the 50% inhibitory concentration (IC50) was 68.7 µM with HepG2; 67 µM in the assay with CFPAC-1; 62.8 µM in the assay on WI-38; 51 µM with A549; 93.5 µM with SW-620; 59.4 µM in the assay with HeLa.

As to `O=c1[nH]c(=O)n(Cc2cn(-c3ccc(F)cc3)nn2)cc1I`, the IC50 was above 100 µM in the assay with HepG2; 83.7 µM with CFPAC-1; 3.78 µM with WI-38; 78.8 µM with A549; above 100 µM in the assay with SW-620; 7.2 µM in the assay on HeLa.

Consider `CCCCCCC#Cc1c(CCCCCC)oc2nc(=O)n(Cc3cn(Cc4ccccc4)nn3)cc12`, for which the IC50 was determined as 25.8 µM in the assay on HepG2; 27.3 µM in the assay with CFPAC-1; 23.4 µM in the assay on WI-38; 21.9 µM in the assay with A549; 32.6 µM in the assay with SW-620; 23.4 µM with HeLa.

For `O=c1nc2oc(CCCCl)cc2cn1Cc1cn(-c2ccc(F)cc2)nn1`, the IC50 in the assay with HepG2 is 14.6 µM; in the assay on CFPAC-1, 6.49 µM; with WI-38, below 0.01 µM; with A549, 68.4 µM; in the assay on SW-620, above 100 µM; in the assay with HeLa, 6.99 µM.

Turning to `O=c1nc2oc(CCCCl)cc2cn1Cc1cn(Cc2ccccc2)nn1`, the IC50 with HepG2 turned out to be 27.6 µM; with CFPAC-1, 23.5 µM; in the assay with WI-38, 5.2 µM; with A549, 27.9 µM; in the assay with SW-620, 75.5 µM; in the assay on HeLa, 9.58 µM.

Consider `O=c1nc2oc(CCCCl)cc2cn1Cc1cn(-c2ccccc2F)nn1`, for which the IC50 is 79.8 µM in the assay on HepG2; 81.8 µM with CFPAC-1; 76.5 µM in the assay on WI-38; 69.8 µM in the assay on A549; above 100 µM with SW-620; 66.5 µM with HeLa.

With `CCCCCCC#Cc1c(CCCCCC)oc2nc(=O)n(Cc3cn(-c4ccc(Cl)cc4)nn3)cc12`, the IC50 with HepG2, with CFPAC-1, in the assay on WI-38, in the assay with A549, in the assay on SW-620 and in the assay with HeLa was above 100 µM each time.

For `O=c1[nH]c(=O)n(Cc2cn(-c3ccccc3F)nn2)cc1I`, the IC50 is above 100 µM with HepG2; above 100 µM in the assay with CFPAC-1; 73.1 µM with WI-38; 95.1 µM in the assay on A549; above 100 µM in the assay with SW-620; above 100 µM in the assay with HeLa.

For `O=c1nc2oc(CCCCl)cc2cn1Cc1cn(-c2ccc(Cl)cc2)nn1`, the IC50 with HepG2 was 89.8 µM; with CFPAC-1 it was above 100 µM; with WI-38, 72.5 µM; in the assay with A549, 52 µM; in the assay on SW-620, above 100 µM; in the assay on HeLa, 60.2 µM.

On to `O=c1nc2oc(CCCCl)c(C#CCCCCl)c2cn1Cc1cn(-c2ccc(F)cc2)nn1`, for which the IC50 was determined as 36.9 µM in the assay with HepG2; 95.8 µM in the assay on CFPAC-1; 0.07 µM with WI-38; 39.4 µM with A549; 69.6 µM with SW-620; 41.8 µM in the assay on HeLa.

On to `O=c1nc2oc(C3CC3)c(C#CC3CC3)c2cn1Cc1cn(Cc2ccccc2)nn1`, for which the IC50 in the assay with HepG2 amounted to 2.67 µM; in the assay on CFPAC-1, 4.59 µM; in the assay on WI-38 it was 0.29 µM; with A549 it was 4.81 µM; with SW-620, 9.72 µM; in the assay with HeLa, 6.51 µM.

Take `O=c1c(I)cn(Cc2cn(-c3ccc(Cl)cc3)nn2)c(=O)n1Cc1cn(-c2ccc(Cl)cc2)nn1`: the half-maximal inhibitory concentration (IC50) is above 100 µM in the assay on HepG2; above 100 µM with CFPAC-1; 0.03 µM with WI-38; 71.1 µM in the assay with A549; above 100 µM in the assay with SW-620; 96.5 µM with HeLa.

As to `O=c1nc2oc(C3CC3)c(C#CC3CC3)c2cn1Cc1cn(-c2ccccc2F)nn1`, the IC50 in the assay on HepG2 was determined as 39.1 µM; in the assay with CFPAC-1, 54.5 µM; with WI-38, 45.9 µM; with A549 it was 38.3 µM; with SW-620, 49.1 µM; in the assay with HeLa it was 51.2 µM.

For `O=c1nc2oc(C3CC3)cc2cn1Cc1cn(-c2ccc(Cl)cc2)nn1`, the 50% inhibitory concentration (IC50) was above 100 µM with HepG2; above 100 µM in the assay on CFPAC-1; above 100 µM in the assay on WI-38; 61 µM in the assay on A549; above 100 µM in the assay with SW-620; above 100 µM with HeLa.

Take `O=c1[nH]cc(F)c(=O)[nH]1` [FLUOROURACIL]: the IC50 in the assay with CFPAC-1 amounted to 0.14 µM; in the assay on WI-38, 0.94 µM; in the assay on A549, 2.8 µM; in the assay with SW-620, 0.08 µM; in the assay on HeLa, 8.81 µM.

On to `O=c1nc2oc(C3CC3)cc2cn1Cc1cn(Cc2ccccc2)nn1`, for which the IC50 turned out to be 49.1 µM in the assay with HepG2; 48.5 µM in the assay on CFPAC-1; 29.7 µM in the assay with WI-38; 45 µM in the assay with A549; 54.7 µM in the assay on SW-620; 50 µM in the assay on HeLa.

Consider `O=c1[nH]c(=O)n(Cc2cn(Cc3ccccc3)nn2)cc1I`, for which the IC50 was above 100 µM in the assay with HepG2; above 100 µM in the assay with CFPAC-1; 55.2 µM in the assay on WI-38; above 100 µM in the assay with A549; above 100 µM in the assay with SW-620; above 100 µM in the assay with HeLa.

`O=c1nc2oc(C3CC3)c(C#CC3CC3)c2cn1Cc1cn(-c2ccc(Cl)cc2)nn1`: the IC50 came to 39.2 µM with HepG2; 35.4 µM in the assay on CFPAC-1; 3.15 µM with WI-38; 39 µM in the assay on A549; 36.9 µM in the assay with SW-620; 16.1 µM in the assay with HeLa.

With `O=c1c(I)cn(Cc2cn(-c3ccc(F)cc3)nn2)c(=O)n1Cc1cn(-c2ccc(F)cc2)nn1`, the IC50 in the assay with HepG2 is 53.5 µM; in the assay with CFPAC-1 it was 51.2 µM; in the assay on WI-38, below 0.01 µM; in the assay with A549, 78.7 µM; with SW-620 it was 94.8 µM; in the assay on HeLa it was 41.9 µM.

Consider `C#CCn1c(=O)c(I)cn(Cc2cn(-c3ccccc3F)nn2)c1=O`, for which the IC50 in the assay on HepG2 is above 100 µM; in the assay with CFPAC-1, above 100 µM; in the assay on WI-38, 0.16 µM; in the assay on A549, 56.2 µM; with SW-620, above 100 µM; in the assay on HeLa, above 100 µM.

For `O=c1nc2oc(CCCCl)c(C#CCCCCl)c2cn1Cc1cn(Cc2ccccc2)nn1`, the IC50 came to 25.5 µM in the assay on HepG2; 32.8 µM in the assay with CFPAC-1; 17.6 µM with WI-38; 26.9 µM with A549; 33.9 µM in the assay with SW-620; 25.4 µM in the assay on HeLa.

`O=c1[nH]c(=O)n(Cc2cn(-c3ccc(Cl)cc3)nn2)cc1I`: the IC50 was above 100 µM with HepG2; 77.2 µM with CFPAC-1; below 0.01 µM with WI-38; 50.6 µM in the assay on A549; 34.6 µM in the assay on SW-620; 6.79 µM in the assay on HeLa.

Turning to `CCCCCCC#Cc1c(CCCCCC)oc2nc(=O)n(Cc3cn(-c4ccc(F)cc4)nn3)cc12`, the IC50 with HepG2, with CFPAC-1, in the assay on WI-38, with A549, with SW-620 and in the assay on HeLa was above 100 µM in each case.

As to `CCCCCc1ccc(C#Cc2c(-c3ccc(CCCCC)cc3)oc3nc(=O)n(Cc4cn(-c5ccc(Cl)cc5)nn4)cc23)cc1`, the IC50 with HepG2, in the assay with CFPAC-1, in the assay on WI-38, in the assay with A549, with SW-620 and with HeLa was above 100 µM each time.

In the case of `C#CCn1c(=O)c(I)cn(Cc2cn(-c3ccc(Cl)cc3)nn2)c1=O`, the IC50 came out at 13.1 µM in the assay with HepG2; 5.53 µM in the assay on CFPAC-1; 0.04 µM in the assay with WI-38; 4.69 µM with A549; 18.3 µM with SW-620; 4.74 µM in the assay with HeLa.

On to `CCCCCc1ccc(C#Cc2c(-c3ccc(CCCCC)cc3)oc3nc(=O)n(Cc4cn(Cc5ccccc5)nn4)cc23)cc1`, for which the IC50 in the assay with HepG2 was above 100 µM; in the assay with CFPAC-1, above 100 µM; in the assay on WI-38 it was 2.65 µM; with A549, above 100 µM; with SW-620 it was above 100 µM; in the assay with HeLa it was 73 µM.

For `O=c1c(I)cn(Cc2cn(-c3ccccc3F)nn2)c(=O)n1Cc1cn(-c2ccccc2F)nn1`, the IC50 in the assay on HepG2 is 36.1 µM; in the assay with CFPAC-1 it was 55.9 µM; with WI-38, 2.22 µM; in the assay on A549 it was 53.4 µM; in the assay with SW-620, above 100 µM; in the assay with HeLa, 49.8 µM.

Take `CCCCCCc1cc2cn(Cc3cn(-c4ccccc4F)nn3)c(=O)nc2o1`: the IC50 is above 100 µM in the assay on HepG2; above 100 µM in the assay with CFPAC-1; 69.2 µM in the assay with WI-38; above 100 µM with A549; above 100 µM in the assay with SW-620; above 100 µM in the assay with HeLa.
